# Calls of active or inactive are those of the source. No cut-off for these calls is given here.
# Assays:
# U-937 [1] = test: Growth inhibition of human U937 cells assessed as [3H]5-methyl thymidine incorporation after 48 hrs by liquid scintillation counting; type: functional, cell-based
# Outline: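 Exponentially growing U-937 cells (10⁴ per well in RPMI 1640) exposed to coumarins up to 2.0 mM or 0.0001% (v/v) DMSO for 48 h. 0.5 µCi [³H]5-methyl thymidine added 12 h before the end. Cells harvested, incorporation read by liquid scintillation counting as % of DMSO control. IC50 from sigmoidal dose-response fit; quadruplicate, at least four independent experiments.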
# U-937 [2] = test: Cytotoxicity against human U937 cells after 48 hrs by trypan blue assay; type: functional; details: U-937, 48 h
# Outline: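 U-937 cells in exponential growth seeded at 10⁵ cells/mL RPMI 1640, exposed to coumarin 0.15 µM to 2.0 mM or 0.0001% (v/v) DMSO vehicle for 48 h at 5% CO₂. Viable cells counted by trypan blue exclusion (0.4%, 5 min) in a hemocytometer. CC50 from sigmoidal dose-response fit; quadruplicate, at least four independent experiments.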
# U-937 [3] = test: Induction of human U937 cell differentiation assessed as expression of CD88 receptor at 50 uM after 2 days; type: functional, cell-based
# Outline: (§1)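 CD88 read-out as C5a-evoked Ca²⁺ release: U-937 cells (1 × 10⁶/mL) treated 48 h with 5, 25 or 50 µM compound, 400 µM dbcAMP or 0.0001% DMSO. Loaded with 2 µM Fura 2-AM in BSS pH 7.5, 30 min, 37 °C, then 2 × 10⁶ cells/mL. F340/F380 (emission 505 nm) recorded for 8 min at 37 °C with rhC5a or ATP injection. Calibrated with Triton X-100/EGTA; ≥3 experiments.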
# U-937 [4] = test: Induction of human U937 cell differentiation assessed as burst oxidative capacity at 25 uM after 72 hrs by NBT reduction assay relative to control; type: functional, cell-based
# Outline: (§2)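 NBT reduction: U-937 cells (2 × 10⁵/mL) treated 72 h with 25 or 50 µM compound, 1 µM ATRA (positive control) or 0.0001% (v/v) DMSO. Washed, then incubated in RPMI containing 1 mg/mL NBT and 1 µg/mL PMA for 30 min at 37 °C. Formazan dissolved in DMSO, A570 read relative to DMSO control (=1); n = 3.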
# U-937 [5] = test: Growth inhibition of human U937 cells assessed as cell proliferation after 72 hrs; type: functional, cell-based; details: TDE = time-dependent effect
# Outline: (§3)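 U-937 cells seeded at 10⁵ cells/mL and treated with 25 or 50 µM compound, 400 µM dbcAMP (positive control) or 0.0001% (v/v) DMSO for up to 72 h (sampled at 24, 48, 72 h). Cell number counted on a Coulter Z-1, with density kept ≤1 × 10⁶ cells/mL. Expressed as % of DMSO control; n = 3.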
# U-937 [6] = test: Induction of human U937 cell differentiation assessed as expression of CD88 receptor at 5 uM after 2 days; type: functional, cell-based; outline: as §1
# U-937 [7] = test: Growth inhibition of human U937 cells assessed as proliferation at 50 uM after 72 hrs; type: functional; details: U-937, 72 h, read-out: Activity; outline: as §3
# U-937 [8] = test: Induction of human U937 cell differentiation assessed as expression of CD11b levels at 50 uM after 72 hrs relative to control; type: functional, cell-based
# Outline: (§4)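 U-937 cells (2 × 10⁵/mL) treated 72 h with 25 or 50 µM compound, 400 µM dbcAMP (positive control) or 0.0001% (v/v) DMSO. Washed in PBS, stained with saturating PE anti-CD11b or isotype control, 4 °C, 30 min. Analysed by flow cytometry, ≥5000 events; CD11b relative to DMSO control (=1); n = 3.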
# U-937 [9] = test: Induction of human U937 cell differentiation assessed as increase in rhC5a-stimulated intracellular calcium at 50 uM after 2 days; type: functional, cell-based; outline: as §1
# U-937 [10] = test: Induction of human U937 cell differentiation assessed as burst oxidative capacity at 50 uM after 72 hrs by NBT reduction assay relative to control; type: functional, cell-based; outline: as §2
# U-937 [11] = test: Induction of human U937 cell differentiation assessed as expression of CD11b levels at 25 uM after 72 hrs relative to control; type: functional, cell-based; outline: as §4
# U-937 [12] = test: Induction of human U937 cell differentiation assessed as increase in rhC5a-stimulated intracellular calcium at 25 uM after 2 days; type: functional, cell-based; outline: as §1
# U-937 [13] = test: Induction of human U937 cell differentiation assessed as expression of CD88 receptor at 25 uM after 2 days; type: functional, cell-based; outline: as §1
Compound,IC50 (U-937 [1]),CC50 (U-937 [2]),further results
COc1cc(OC)c2ccc(=O)oc2c1OC,> 400 µM,> 2000 µM,–
C=C(C)C(O)COc1cc2oc(=O)ccc2cc1OC (configuration not stated),> 400 µM,704 µM,–
COc1cc(OC)c2ccc(=O)oc2c1O [LEPTODACTYLONE],> 400 µM,> 2000 µM,–
COc1cc2oc(=O)ccc2c(OC)c1O [FRAXINOL],> 400 µM,> 2000 µM,–
CC(C)=CCOc1cc2oc(=O)ccc2cc1O [PRENYLETIN],> 400 µM,820 µM,–
COc1c2c(c(OC)c3oc(=O)ccc13)OCO2,> 400 µM,> 2000 µM,–
O=c1ccc2ccccc2o1 [COUMARIN],> 400 µM,> 2000 µM,–
COc1cc2ccc(=O)oc2cc1OCC=C(C)C [PRENYLETIN 6-METHYL ETHER],> 400 µM,799 µM,–
O=c1ccc2ccc3c(c2o1)OCO3,> 400 µM,> 2000 µM,–
COc1cc(OC)c2ccc(=O)oc2c1OCC=C(C)C [ARTANIN],177 µM,535 µM,–
"COc1cc2oc(=O)ccc2c(OC)c1OC [5,6,7-TRIMETHOXYCOUMARIN]",182 µM,790 µM,–
COC(C)(C)C(O)COc1c2c(cc3oc(=O)ccc13)OCO2 (configuration not stated),25.3 µM,365 µM,Activity (U-937 [3]): Active; Activity (U-937 [4]): Active; growth inhibition (GI) (U-937 [5]): tde; Activity (U-937 [10]): Active; Activity (U-937 [11]): inactive; Activity (U-937 [6]): inactive; Activity (U-937 [12]): Active; Activity (U-937 [13]): Agonist; growth at 50 µM (U-937 [7]): 62.5%; Activity (U-937 [8]): inactive; Activity (U-937 [9]): Active

# Second part, led by results:
IC50 (U-937 [1]),Compound,CC50 (U-937 [2]),further results
> 400 µM,COc1c2c(cc3ccc(=O)oc13)OCO2,> 2000 µM,–
> 400 µM,CC1(C)OC1COc1c2c(cc3oc(=O)ccc13)OCO2 (configuration not stated),899 µM,–
227 µM,CC(C)(Cl)C(O)COc1c2c(cc3oc(=O)ccc13)OCO2 (configuration not stated),567 µM,–
255 µM,O=c1ccc2c(O)c3c(cc2o1)OCO3,> 2000 µM,–
> 400 µM,O=c1ccc2c(F)c3c(cc2o1)OCO3,> 2000 µM,–
> 400 µM,O=c1ccc2cc3c(cc2o1)OCO3 [AYAPIN],> 2000 µM,–
3.5 µM,CC(C)=CCOc1c2c(cc3oc(=O)ccc13)OCO2,266 µM,–
> 400 µM,O=c1ccc2c(Br)c3c(cc2o1)OCO3,> 2000 µM,–
192 µM,CC(C)(O)C(O)COc1c2c(cc3oc(=O)ccc13)OCO2 (configuration not stated),420 µM,Activity (U-937 [3]): Active; Activity (U-937 [4]): Active; growth inhibition (GI) (U-937 [5]): tde; Activity (U-937 [6]): inactive; growth at 50 µM (U-937 [7]): 38%; Activity (U-937 [8]): inactive; Activity (U-937 [9]): Active
2.2 µM,COc1c2c(cc3oc(=O)ccc13)OCO2,252 µM,–
